For experiment [1], the target named is 5-hydroxytryptamine receptor 2A (Rattus norvegicus, UniProt P14842). Description: Displacement of [3H]ketanserin from Sprague-Dawley rat brain cortex serotonin 5-HT2A receptor after 15 mins by liquid scintillation counting. Particulars: for Ki: read-out: Ki. In a few lines:
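Male Sprague-Dawley rat frontal cortex membranes in 50 mM Tris-HCl, 0.5 mM EDTA, 10 mM MgCl2 pH 7.4, with 0.1% ascorbate and pargyline. 0.4 nM [3H]ketanserin, 5 mg wet tissue, 15 min at 37 °C. Filtered on PEI-soaked glass fibre. Six compound concentrations in triplicate. IC50 converted to Ki by Cheng-Prusoff.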
Background: Loss of bound radioactivity is the signal in a displacement assay; it reports binding, not function.

The target of experiment [2] is T1, 5-hydroxytryptamine receptor 1A (Rattus norvegicus, UniProt P19327).
T1 sequence (P19327 whole entry): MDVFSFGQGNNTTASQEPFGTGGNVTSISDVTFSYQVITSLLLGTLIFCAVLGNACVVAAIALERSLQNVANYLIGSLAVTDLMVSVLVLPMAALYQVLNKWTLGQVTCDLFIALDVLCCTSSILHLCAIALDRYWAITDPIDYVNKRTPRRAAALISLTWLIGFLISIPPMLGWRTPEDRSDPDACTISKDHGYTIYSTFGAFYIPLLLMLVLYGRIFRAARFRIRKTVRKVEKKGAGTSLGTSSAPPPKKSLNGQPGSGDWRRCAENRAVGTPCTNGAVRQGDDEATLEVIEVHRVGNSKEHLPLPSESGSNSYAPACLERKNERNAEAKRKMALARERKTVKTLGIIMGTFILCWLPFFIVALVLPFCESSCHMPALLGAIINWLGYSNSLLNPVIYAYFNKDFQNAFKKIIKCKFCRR
Kind of experiment: Displacement of [3H]-8-OH-DPAT from Sprague-Dawley rat brain cortex serotonin 5-HT1A receptor after 30 mins by liquid scintillation counting. Particulars: read-out: Ki. In a few lines: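 Male Sprague-Dawley rat (180-220 g) cerebral cortex homogenized in 50 mM Tris-HCl pH 7.7, spun 50,000 g. [3H]-8-OH-DPAT 0.1 nM final, 30 min at 37 °C, GF/B filtration. Test compounds in ethanol or 5% DMSO, six concentrations in triplicate. IC50 by curve fitting, Ki by Cheng-Prusoff using Scatchard-derived KD.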

Another experiment addresses D(1A) dopamine receptor (Rattus norvegicus, UniProt P18901). Kind of experiment: Displacement of [3H]SCH-23390 from rat corpora striatum dopamine D1 receptor after 15 mins by liquid scintillation counting. Particulars: read-out: Ki. An outline of the steps:
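Rat corpora striata homogenized in 50 mM Tris-HCl pH 7.7, spun twice at 50,000 g. Resuspended in Tris-HCl with NaCl, KCl, CaCl2, MgCl2, ascorbic acid and pargyline. 0.4 nM [3H]SCH-23390 final, 3 mg fresh tissue, 15 min at 37 °C. Nonspecific binding with piflutixol. Ki by Cheng-Prusoff from triplicate six-point curves.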

The next experiment concerns the target D(2) dopamine receptor (Rattus norvegicus, UniProt P61169). Kind of experiment: Displacement of [3H]spiperone from rat corpora striatum dopamine D2 receptor after 15 mins by liquid scintillation counting. Particulars: read-out: Ki. An outline of the steps:
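Corpora striata membranes in Tris-HCl buffer containing NaCl, KCl, CaCl2, MgCl2, ascorbic acid and pargyline. [3H]spiperone 0.4 nM final, 3 mg fresh tissue, incubated 15 min at 37 °C. GF/B filtration, scintillation counting. Six concentrations in triplicate. IC50 converted to Ki via Cheng-Prusoff.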

Experiment [3] deals with T2, Adrenergic receptor alpha-1 (Rattus norvegicus, UniProt P15823+P23944+P43140).
T2 sequence (P15823 whole entry): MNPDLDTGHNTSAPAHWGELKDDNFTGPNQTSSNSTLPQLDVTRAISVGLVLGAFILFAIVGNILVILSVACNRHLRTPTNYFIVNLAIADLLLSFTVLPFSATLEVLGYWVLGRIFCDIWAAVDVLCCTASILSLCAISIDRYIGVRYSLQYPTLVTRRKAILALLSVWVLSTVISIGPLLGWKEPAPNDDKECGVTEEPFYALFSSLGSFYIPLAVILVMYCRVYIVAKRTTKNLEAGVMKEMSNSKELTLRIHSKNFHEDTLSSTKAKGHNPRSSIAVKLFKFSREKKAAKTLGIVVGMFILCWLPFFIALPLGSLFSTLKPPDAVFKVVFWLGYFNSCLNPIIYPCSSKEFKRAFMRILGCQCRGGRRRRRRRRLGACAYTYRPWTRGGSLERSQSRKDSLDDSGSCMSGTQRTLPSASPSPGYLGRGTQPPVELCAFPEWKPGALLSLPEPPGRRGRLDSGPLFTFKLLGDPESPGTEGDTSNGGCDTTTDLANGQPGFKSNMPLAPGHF
T2 sequence (P23944 whole entry): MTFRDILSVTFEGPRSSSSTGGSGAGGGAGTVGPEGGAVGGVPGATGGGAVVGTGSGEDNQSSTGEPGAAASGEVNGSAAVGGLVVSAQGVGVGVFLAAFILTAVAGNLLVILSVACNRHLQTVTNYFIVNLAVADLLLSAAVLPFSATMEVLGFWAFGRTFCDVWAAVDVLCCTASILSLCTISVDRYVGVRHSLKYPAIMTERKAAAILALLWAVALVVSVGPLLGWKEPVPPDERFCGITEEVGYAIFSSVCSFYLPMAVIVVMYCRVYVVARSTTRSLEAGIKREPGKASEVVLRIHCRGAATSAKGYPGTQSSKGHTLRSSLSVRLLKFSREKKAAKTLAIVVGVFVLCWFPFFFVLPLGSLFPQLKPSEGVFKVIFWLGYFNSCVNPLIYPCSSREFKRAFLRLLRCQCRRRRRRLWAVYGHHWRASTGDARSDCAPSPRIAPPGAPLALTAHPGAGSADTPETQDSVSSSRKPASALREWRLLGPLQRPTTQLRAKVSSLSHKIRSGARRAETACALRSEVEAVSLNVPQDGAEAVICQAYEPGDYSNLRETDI
T2 sequence (P43140 whole entry): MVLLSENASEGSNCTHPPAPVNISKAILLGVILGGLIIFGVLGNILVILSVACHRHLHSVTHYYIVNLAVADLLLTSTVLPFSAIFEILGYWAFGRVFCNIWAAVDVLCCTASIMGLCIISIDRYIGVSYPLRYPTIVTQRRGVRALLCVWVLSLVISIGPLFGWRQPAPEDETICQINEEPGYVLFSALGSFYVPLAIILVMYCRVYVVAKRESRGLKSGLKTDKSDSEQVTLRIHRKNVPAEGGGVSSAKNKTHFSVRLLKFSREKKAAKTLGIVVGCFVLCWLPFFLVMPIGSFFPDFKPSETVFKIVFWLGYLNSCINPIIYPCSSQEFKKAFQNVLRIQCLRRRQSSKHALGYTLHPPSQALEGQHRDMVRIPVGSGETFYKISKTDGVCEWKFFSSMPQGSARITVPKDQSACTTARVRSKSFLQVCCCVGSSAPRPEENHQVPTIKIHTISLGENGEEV
Kind of experiment: Displacement of [3H]prazosin from rat brain cortex adrenergic alpha1 receptor after 30 mins by liquid scintillation counting. In a few lines: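 Brain cortex homogenized in 50 mM Tris-HCl pH 7.2, spun twice at 50,000 g, resuspended in Tris-HCl pH 7.4. 0.4 nM [3H]prazosin final, 10 mg fresh tissue, 30 min at 25 °C. Nonspecific binding with phentolamine. GF/B filtration. Ki by Cheng-Prusoff from six-point triplicate curves.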

Bounds are passed on as bounds.

We go through six molecules from ChEMBL document CHEMBL1926621, “New potent 5-HT(2A) receptor ligands containing an N'-cyanopicolinamidine nucleus: Synthesis and in vitro pharmacological evaluation” (Eur J Med Chem, 2012).

Chain of D(1A) dopamine receptor (P18901 whole entry): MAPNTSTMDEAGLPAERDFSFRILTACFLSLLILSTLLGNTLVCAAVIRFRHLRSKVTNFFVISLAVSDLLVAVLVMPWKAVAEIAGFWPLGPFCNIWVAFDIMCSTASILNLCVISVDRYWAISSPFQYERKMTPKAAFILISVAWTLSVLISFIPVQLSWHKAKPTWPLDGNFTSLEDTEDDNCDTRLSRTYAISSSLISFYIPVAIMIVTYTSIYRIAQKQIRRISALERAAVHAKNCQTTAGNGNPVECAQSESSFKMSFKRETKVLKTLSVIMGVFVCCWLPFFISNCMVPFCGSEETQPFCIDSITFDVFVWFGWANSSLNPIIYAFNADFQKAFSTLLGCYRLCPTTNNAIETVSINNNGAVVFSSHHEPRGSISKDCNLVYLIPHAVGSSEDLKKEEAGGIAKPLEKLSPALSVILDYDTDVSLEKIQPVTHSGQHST
Chain of D(2) dopamine receptor (P61169 whole entry): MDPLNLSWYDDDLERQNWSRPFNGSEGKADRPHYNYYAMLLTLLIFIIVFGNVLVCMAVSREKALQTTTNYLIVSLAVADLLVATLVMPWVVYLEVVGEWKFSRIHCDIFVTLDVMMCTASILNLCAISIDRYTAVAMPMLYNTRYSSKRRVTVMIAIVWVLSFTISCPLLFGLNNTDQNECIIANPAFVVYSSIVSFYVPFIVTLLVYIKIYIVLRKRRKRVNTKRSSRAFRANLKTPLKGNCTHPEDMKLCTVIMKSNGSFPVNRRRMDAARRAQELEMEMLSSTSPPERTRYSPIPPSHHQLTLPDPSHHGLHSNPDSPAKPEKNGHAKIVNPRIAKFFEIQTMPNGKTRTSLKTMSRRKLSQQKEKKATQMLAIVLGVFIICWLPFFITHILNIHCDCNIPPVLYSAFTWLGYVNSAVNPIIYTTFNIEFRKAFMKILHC
Chain of 5-hydroxytryptamine receptor 2A (P14842 whole entry): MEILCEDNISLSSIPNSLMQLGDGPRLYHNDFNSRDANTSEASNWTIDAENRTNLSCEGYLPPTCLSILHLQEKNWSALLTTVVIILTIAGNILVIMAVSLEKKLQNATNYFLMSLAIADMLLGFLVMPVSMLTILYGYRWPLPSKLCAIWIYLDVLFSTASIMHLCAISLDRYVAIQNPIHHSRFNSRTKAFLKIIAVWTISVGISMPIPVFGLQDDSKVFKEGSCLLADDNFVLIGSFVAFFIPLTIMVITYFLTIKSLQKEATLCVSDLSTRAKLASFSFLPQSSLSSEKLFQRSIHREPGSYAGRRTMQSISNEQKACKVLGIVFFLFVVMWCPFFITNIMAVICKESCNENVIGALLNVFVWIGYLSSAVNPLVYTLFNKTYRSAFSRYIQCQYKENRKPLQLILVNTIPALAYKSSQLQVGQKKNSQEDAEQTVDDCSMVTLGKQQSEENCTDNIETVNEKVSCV

For the molecule `N#C/N=C(\NCCCN1CCN(c2ncccn2)CC1)c1ccccn1`, in experiment [1], the IC50 (as a rule, the concentration needed to halve the response being measured) came to 0.0217 nM. In addition, the Ki (usually a dissociation constant, usually derived from enzyme kinetics or from competition with a known ligand) is 0.0161 nM in experiment [1]; 3080 nM in experiment [2]; over 10000 nM on D(1A) dopamine receptor; over 10000 nM at D(2) dopamine receptor; over 10000 nM in experiment [3].

Turning to `Cc1cccc(N2CCN(CCCN/C(=N\C#N)c3ccccn3)CC2)c1C`, the Ki in experiment [1] is 0.867 nM; in experiment [2], 30 nM; at D(1A) dopamine receptor, over 10000 nM; on D(2) dopamine receptor, over 10000 nM; in experiment [3], 729 nM.

For the molecule `CCOc1ccccc1N1CCN(CCCN/C(=N\C#N)c2ccccn2)CC1`, the Ki in experiment [1] is 2730 nM; in experiment [2] it was 17.2 nM; on D(1A) dopamine receptor it was 52.4 nM; on D(2) dopamine receptor, over 10000 nM; in experiment [3], 152 nM.

On to `N#C/N=C(\NCCCN1CCN(c2cccc(C(F)(F)F)c2)CC1)c1ccccn1`, for which the IC50 in experiment [1] was found to be 0.00105 nM. Further, the Ki in experiment [1] was 0.000778 nM; in experiment [2] it was 1.31 nM; on D(1A) dopamine receptor it was over 10000 nM; on D(2) dopamine receptor, 83.7 nM; in experiment [3], 770 nM.

In experiment [1], `COc1ccccc1N1CCN(CCCN/C(=N\C#N)c2ccccn2)CC1` returned an IC50 of 0.00212 nM. Besides, the Ki was 0.00157 nM in experiment [1]; 4.68 nM in experiment [2]; over 10000 nM on D(1A) dopamine receptor; over 10000 nM on D(2) dopamine receptor; 105 nM in experiment [3].

With `N#C/N=C(\NCCCN1CCN(c2ccccn2)CC1)c1ccccn1`, the Ki in experiment [1] is 1.12 nM; in experiment [2], 30.6 nM; at D(1A) dopamine receptor it was over 10000 nM; on D(2) dopamine receptor, over 10000 nM; in experiment [3], 130 nM.
